Experimental data taken from ChEMBL document CHEMBL2010673, “Structure-activity relationship of pyrrole based S-nitrosoglutathione reductase inhibitors: carboxamide modification” (Bioorg Med Chem Lett, 2012).
Activity calls are given as the source filed them.

Key:
[1] = target: Sodium-dependent dopamine transporter (Homo sapiens) (UniProt Q01959); assay: Inhibition of dopamine transporter at 10 uM by radioligand displacement assay
In short: (§1)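 Off-target panel: radioligand binding to each receptor, channel or transporter with test compound at 10 µM; activity reported as percent inhibition of specific binding. At least 6 control wells with or without vehicle per assay. Inhibition of 50% or greater counted as a positive response.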

[2] = test system: A549; assay: Cytotoxicity against human A549 cells after 48 hrs by MTS assay; format: cell-based; settings: A549, 48 h
[3] = target: Neuropeptide Y receptor type 2 (Homo sapiens) (UniProt P49146); assay: Inhibition of Y2 receptor at 10 uM by radioligand displacement assay
In short: (§2)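 Off-target radioligand binding panel. Test compound at 10 µM. Each assay had at least 6 control wells, with or without vehicle, for soluble compounds. Values are percent inhibition of radioligand binding. ≥50% inhibition was scored as a positive response.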

[4] = target: Translocator protein (Homo sapiens) (UniProt P30536); assay: Inhibition of Benzodiazepine receptor at 10 uM by radioligand displacement assay; in short: as §2
[5] = Inhibition of Smt-tagged S-nitrosoglutathione reductase expressed in Escherichia coli using […] as substrate for 3 mins by spectrophotometric analysis; settings: read-out: IC50
[6] = Inhibition of alpha1 adrenergic receptor at 10 uM by radioligand displacement assay; in short: as §1
[7] = target: Type-1 angiotensin II receptor (Homo sapiens) (UniProt P30556); assay: Inhibition of AT1 receptor at 10 uM by radioligand displacement assay; in short: as §2
[8] = target: Vasopressin V1a receptor (Homo sapiens) (UniProt P37288); assay: Inhibition of V1a receptor at 10 uM by radioligand displacement assay; in short: as §2
Chain of Vasopressin V1a receptor (Homo sapiens) (P37288 whole entry, looked up): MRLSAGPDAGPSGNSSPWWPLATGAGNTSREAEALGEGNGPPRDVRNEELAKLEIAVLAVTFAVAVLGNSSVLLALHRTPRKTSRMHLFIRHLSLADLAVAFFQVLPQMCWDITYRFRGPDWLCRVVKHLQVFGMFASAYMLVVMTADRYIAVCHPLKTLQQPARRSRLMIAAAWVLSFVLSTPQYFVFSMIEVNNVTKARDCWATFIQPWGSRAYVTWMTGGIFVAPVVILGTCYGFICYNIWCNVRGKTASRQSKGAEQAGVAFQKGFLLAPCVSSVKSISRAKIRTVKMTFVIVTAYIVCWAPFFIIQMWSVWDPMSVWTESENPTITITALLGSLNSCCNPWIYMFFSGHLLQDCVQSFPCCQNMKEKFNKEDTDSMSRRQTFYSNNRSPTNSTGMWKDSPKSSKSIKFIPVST

[9] = Inhibition of MT1 receptor at 10 uM by radioligand displacement assay; in short: as §2
[10] = target: 5-hydroxytryptamine receptor 3A (Homo sapiens) (UniProt P46098); assay: Inhibition of 5HT3 receptor at 10 uM by radioligand displacement assay; in short: as §2
[11] = Inhibition of alpha2 adrenergic receptor at 10 uM by radioligand displacement assay; in short: as §1
[12] = target: D(1A) dopamine receptor (Homo sapiens) (UniProt P21728); assay: Inhibition of dopamine D1 receptor at 10 uM by radioligand displacement assay; in short: as §1
Chain of D(1A) dopamine receptor (Homo sapiens) (P21728 whole entry): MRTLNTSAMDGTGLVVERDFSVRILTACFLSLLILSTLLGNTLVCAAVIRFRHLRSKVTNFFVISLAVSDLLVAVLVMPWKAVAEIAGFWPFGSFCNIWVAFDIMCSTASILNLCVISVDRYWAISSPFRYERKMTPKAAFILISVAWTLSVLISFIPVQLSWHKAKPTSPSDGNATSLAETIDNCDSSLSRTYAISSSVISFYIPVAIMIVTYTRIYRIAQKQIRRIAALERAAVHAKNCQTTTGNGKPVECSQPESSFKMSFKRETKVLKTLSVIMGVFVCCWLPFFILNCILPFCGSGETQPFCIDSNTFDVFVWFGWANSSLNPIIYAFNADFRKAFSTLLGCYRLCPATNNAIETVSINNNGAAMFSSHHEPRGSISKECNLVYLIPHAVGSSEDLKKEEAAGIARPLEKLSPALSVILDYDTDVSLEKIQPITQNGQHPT

[13] = Inhibition of Sodium channel at 10 uM by radioligand displacement assay; in short: as §2
[14] = target: Muscarinic acetylcholine receptor M3 (Homo sapiens) (UniProt P20309); assay: Inhibition of M3 receptor at 10 uM by radioligand displacement assay; in short: as §2
[15] = target: Sodium-dependent noradrenaline transporter (Homo sapiens) (UniProt P23975); assay: Inhibition of norepinephrine […] at 10 uM by radioligand displacement assay; in short: as §1
[16] = target: Cannabinoid receptor 1 (Homo sapiens) (UniProt P21554); assay: Inhibition of CB1 receptor at 10 uM by radioligand displacement assay; in short: as §2
Chain of Cannabinoid receptor 1 (Homo sapiens) (P21554 whole entry): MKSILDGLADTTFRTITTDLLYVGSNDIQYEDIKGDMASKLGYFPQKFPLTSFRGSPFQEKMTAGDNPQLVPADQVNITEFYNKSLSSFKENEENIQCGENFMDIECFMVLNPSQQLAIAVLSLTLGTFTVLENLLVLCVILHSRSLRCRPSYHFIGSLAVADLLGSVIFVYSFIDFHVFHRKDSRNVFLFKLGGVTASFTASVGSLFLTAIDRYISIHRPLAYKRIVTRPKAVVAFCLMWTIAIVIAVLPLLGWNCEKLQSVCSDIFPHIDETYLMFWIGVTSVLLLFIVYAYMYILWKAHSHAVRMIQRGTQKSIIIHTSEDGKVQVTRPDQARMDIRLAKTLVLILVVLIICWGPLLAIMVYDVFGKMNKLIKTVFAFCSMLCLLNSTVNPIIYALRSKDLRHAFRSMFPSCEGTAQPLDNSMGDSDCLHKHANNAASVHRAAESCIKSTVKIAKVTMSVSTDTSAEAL

[17] = target: 5-hydroxytryptamine receptor 6 (Homo sapiens) (UniProt P50406); assay: Inhibition of 5HT6 receptor at 10 uM by radioligand displacement assay; in short: as §2
[18] = Inhibition of GABA receptor at 10 uM by radioligand displacement assay; in short: as §2
[19] = Inhibition of Kv channel at 10 uM by radioligand displacement assay; in short: as §2
[20] = target: B2 bradykinin receptor (Homo sapiens) (UniProt P30411); assay: Inhibition of B2 receptor at 10 uM by radioligand displacement assay; in short: as §2
[21] = target: Thromboxane A2 receptor (Homo sapiens) (UniProt P21731); assay: Inhibition of TP receptor at 10 uM by radioligand displacement assay; in short: as §2
Chain of Thromboxane A2 receptor (Homo sapiens) (P21731 whole entry): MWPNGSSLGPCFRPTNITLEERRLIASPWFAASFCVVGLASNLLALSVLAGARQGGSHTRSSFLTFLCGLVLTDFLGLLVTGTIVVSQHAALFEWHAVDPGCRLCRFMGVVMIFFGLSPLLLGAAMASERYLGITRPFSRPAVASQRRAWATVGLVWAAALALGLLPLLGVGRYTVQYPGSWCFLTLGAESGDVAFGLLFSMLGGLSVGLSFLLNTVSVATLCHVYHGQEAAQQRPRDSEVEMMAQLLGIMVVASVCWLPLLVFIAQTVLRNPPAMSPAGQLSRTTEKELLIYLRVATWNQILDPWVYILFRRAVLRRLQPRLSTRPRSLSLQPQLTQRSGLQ

[22] = Inhibition of delta2 opioid receptor at 10 uM by radioligand displacement assay; in short: as §1
[23] = target: Cholecystokinin receptor type A (Homo sapiens) (UniProt P32238); assay: Inhibition of CCK1 receptor at 10 uM by radioligand displacement assay; in short: as §2
Chain of Cholecystokinin receptor type A (Homo sapiens) (P32238 whole entry): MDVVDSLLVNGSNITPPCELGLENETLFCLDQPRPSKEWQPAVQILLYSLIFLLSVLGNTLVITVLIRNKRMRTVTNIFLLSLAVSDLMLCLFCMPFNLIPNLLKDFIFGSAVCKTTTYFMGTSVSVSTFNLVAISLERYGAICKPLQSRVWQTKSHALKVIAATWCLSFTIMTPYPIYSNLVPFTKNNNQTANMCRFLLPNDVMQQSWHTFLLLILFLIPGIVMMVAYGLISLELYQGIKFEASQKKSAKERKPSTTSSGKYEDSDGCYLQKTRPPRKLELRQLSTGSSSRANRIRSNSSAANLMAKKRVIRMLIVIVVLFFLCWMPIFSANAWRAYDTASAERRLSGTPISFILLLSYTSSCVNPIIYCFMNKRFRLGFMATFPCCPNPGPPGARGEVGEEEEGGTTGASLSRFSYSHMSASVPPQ

[24] = Inhibition of sst receptor at 10 uM by radioligand displacement assay; in short: as §1
[25] = target: Galanin receptor type 2 (Homo sapiens) (UniProt O43603); assay: Inhibition of GAL2 receptor at 10 uM by radioligand displacement assay; in short: as §2
[26] = target: Nociceptin receptor (Homo sapiens) (UniProt P41146); assay: Inhibition of NOP receptor at 10 uM by radioligand displacement assay; in short: as §2
[27] = Inhibition of Small conductance calcium-activated potassium channel at 10 uM by radioligand displacement assay; in short: as §2
[28] = target: C-C chemokine receptor type 1 (Homo sapiens) (UniProt P32246); assay: Inhibition of CCR1 receptor at 10 uM by radioligand displacement assay; in short: as §2
[29] = target: Adenosine receptor A3 (Homo sapiens) (UniProt P0DMS8); assay: Inhibition of adenosine A3 receptor at 10 uM by radioligand displacement assay; in short: as §1
[30] = target: C-X-C chemokine receptor type 2 (Homo sapiens) (UniProt P25025); assay: Inhibition of CXCR2 receptor at 10 uM by radioligand displacement assay; in short: as §2
[31] = target: Neurotensin receptor type 1 (Homo sapiens) (UniProt P30989); assay: Inhibition of NTS1 receptor at 10 uM by radioligand displacement assay; in short: as §2
[32] = target: Mu-type opioid receptor (Homo sapiens) (UniProt P35372); assay: Inhibition of Mu opioid receptor at 10 uM by radioligand displacement assay; in short: as §2
[33] = target: Adenosine receptor A1 (Homo sapiens) (UniProt P30542); assay: Inhibition of adenosine A1 receptor at 10 uM by radioligand displacement assay; in short: as §2
Chain of Adenosine receptor A1 (Homo sapiens) (P30542 whole entry): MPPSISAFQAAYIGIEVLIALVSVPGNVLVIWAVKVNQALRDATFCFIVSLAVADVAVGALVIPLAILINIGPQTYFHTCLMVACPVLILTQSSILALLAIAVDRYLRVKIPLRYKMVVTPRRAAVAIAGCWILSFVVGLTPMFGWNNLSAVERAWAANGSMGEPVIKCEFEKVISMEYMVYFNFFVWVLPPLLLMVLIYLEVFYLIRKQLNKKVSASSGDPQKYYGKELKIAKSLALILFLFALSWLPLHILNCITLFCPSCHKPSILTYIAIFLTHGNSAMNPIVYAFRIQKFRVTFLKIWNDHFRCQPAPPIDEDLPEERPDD

[34] = target: Neuromedin-K receptor (Homo sapiens) (UniProt P29371); assay: Inhibition of NK3 receptor at 10 uM by radioligand displacement assay; in short: as §2
[35] = target: Sodium-dependent serotonin transporter (Homo sapiens) (UniProt P31645); assay: Inhibition of 5HT transporter at 10 uM by radioligand displacement assay; in short: as §2
Chain of Sodium-dependent serotonin transporter (Homo sapiens) (P31645 whole entry, looked up): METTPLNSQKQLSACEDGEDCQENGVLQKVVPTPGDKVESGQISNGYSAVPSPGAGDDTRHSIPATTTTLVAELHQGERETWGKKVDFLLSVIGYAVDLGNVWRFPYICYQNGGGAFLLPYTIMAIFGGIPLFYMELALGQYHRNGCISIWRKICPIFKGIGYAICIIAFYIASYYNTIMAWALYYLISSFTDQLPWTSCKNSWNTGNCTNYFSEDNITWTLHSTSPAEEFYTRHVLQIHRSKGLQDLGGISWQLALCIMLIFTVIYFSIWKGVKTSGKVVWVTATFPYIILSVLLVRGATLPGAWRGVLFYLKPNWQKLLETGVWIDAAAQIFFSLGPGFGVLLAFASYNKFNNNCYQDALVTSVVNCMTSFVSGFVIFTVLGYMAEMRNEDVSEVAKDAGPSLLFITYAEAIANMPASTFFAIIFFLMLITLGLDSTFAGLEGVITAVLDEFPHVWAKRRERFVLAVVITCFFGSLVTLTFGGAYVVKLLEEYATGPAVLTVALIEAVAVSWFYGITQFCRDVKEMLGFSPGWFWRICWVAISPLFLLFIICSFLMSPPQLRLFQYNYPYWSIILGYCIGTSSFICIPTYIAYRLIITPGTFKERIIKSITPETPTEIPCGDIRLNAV

[36] = target: Substance-K receptor (Homo sapiens) (UniProt P21452); assay: Inhibition of NK2 receptor at 10 uM by radioligand displacement assay; in short: as §2
Chain of Substance-K receptor (Homo sapiens) (P21452 whole entry): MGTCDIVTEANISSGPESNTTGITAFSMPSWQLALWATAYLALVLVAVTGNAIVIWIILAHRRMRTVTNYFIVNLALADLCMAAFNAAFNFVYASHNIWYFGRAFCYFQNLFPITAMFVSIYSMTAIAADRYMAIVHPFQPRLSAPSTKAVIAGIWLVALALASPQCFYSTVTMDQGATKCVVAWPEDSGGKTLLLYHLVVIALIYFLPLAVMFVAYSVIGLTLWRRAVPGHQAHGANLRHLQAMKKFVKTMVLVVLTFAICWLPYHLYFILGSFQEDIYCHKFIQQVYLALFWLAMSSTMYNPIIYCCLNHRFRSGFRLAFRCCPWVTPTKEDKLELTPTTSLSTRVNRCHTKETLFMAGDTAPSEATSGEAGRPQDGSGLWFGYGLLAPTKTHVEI

[37] = target: 5-hydroxytryptamine receptor 7 (Homo sapiens) (UniProt P34969); assay: Inhibition of 5HT7 receptor at 10 uM by radioligand displacement assay; in short: as §2
Chain of 5-hydroxytryptamine receptor 7 (Homo sapiens) (P34969 whole entry): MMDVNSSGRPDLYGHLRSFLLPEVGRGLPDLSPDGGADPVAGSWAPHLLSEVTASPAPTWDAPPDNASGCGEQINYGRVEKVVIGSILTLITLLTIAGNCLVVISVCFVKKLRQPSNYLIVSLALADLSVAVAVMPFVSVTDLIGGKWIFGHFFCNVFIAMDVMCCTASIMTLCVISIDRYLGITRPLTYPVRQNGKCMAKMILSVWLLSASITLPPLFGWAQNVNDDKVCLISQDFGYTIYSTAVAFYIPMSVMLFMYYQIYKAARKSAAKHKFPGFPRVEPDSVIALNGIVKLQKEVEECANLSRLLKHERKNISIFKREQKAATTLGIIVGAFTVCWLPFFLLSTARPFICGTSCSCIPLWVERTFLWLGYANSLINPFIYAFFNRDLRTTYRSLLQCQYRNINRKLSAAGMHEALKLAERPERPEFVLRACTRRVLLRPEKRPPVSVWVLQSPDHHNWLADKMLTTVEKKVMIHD

[38] = target: 5-hydroxytryptamine receptor 1A (Homo sapiens) (UniProt P08908); assay: Inhibition of 5HT1A receptor at 10 uM by radioligand displacement assay; in short: as §2
[39] = target: Adenosine receptor A2a (Homo sapiens) (UniProt P29274); assay: Inhibition of adenosine A2a receptor at 10 uM by radioligand displacement assay; in short: as §2
[40] = target: D(2) dopamine receptor (Homo sapiens) (UniProt P14416); assay: Inhibition of D2S receptor at 10 uM by radioligand displacement assay; in short: as §2
[41] = target: Histamine H2 receptor (Homo sapiens) (UniProt P25021); assay: Inhibition of H2 receptor at 10 uM by radioligand displacement assay; in short: as §2
Chain of Histamine H2 receptor (Homo sapiens) (P25021 whole entry): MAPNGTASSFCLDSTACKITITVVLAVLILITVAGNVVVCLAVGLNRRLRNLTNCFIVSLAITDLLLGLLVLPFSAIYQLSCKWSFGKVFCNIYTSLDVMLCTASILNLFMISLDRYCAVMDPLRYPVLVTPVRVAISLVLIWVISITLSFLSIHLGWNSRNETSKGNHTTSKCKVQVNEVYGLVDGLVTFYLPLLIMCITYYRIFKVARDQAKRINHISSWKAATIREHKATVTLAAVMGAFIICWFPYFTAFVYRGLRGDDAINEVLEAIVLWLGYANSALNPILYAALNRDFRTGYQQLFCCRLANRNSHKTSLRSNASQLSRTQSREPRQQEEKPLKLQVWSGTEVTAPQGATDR

[42] = target: 5-hydroxytryptamine receptor 2B (Homo sapiens) (UniProt P41595); assay: Inhibition of 5HT2b receptor at 10 uM by radioligand displacement assay; in short: as §2
Chain of 5-hydroxytryptamine receptor 2B (Homo sapiens) (P41595 whole entry): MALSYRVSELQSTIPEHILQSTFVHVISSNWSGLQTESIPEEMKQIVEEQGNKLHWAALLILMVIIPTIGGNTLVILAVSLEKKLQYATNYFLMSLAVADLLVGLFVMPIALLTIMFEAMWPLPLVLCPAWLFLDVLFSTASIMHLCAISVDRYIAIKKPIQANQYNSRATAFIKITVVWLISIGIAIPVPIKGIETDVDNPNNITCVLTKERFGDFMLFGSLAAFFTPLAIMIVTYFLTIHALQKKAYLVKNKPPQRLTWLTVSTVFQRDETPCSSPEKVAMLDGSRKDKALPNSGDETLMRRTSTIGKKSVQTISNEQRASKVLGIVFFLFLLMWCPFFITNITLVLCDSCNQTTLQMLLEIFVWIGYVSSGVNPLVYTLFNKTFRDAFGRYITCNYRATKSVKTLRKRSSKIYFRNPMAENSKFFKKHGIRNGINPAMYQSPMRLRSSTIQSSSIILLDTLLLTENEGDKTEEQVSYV

[43] = target: Kappa-type opioid receptor (Homo sapiens) (UniProt P41145); assay: Inhibition of Kappa opioid receptor at 10 uM by radioligand displacement assay; in short: as §2

Cc1cc(NS(C)(=O)=O)ccc1-n1c(CCC(=O)O)ccc1-c1ccc(-n2ccnc2)cc1
inactive: inhibition [1] | inhibition [3] | inhibition [4] | inhibition [6] | inhibition [7] | inhibition [8] | inhibition [9] | inhibition [10] | inhibition [11] | inhibition [12] | inhibition [13] | inhibition [14] | inhibition [15] | inhibition [16] | inhibition [17] | inhibition [18] | inhibition [19] | inhibition [20] | inhibition [21] | inhibition [22] | inhibition [23] | inhibition [24] | inhibition [25] | inhibition [26] | inhibition [27] | inhibition [28] | inhibition [29] | inhibition [30] | inhibition [31] | inhibition [32] | inhibition [33] | inhibition [34] | inhibition [35] | inhibition [36] | inhibition [37] | inhibition [38] | inhibition [39] | inhibition [40] | inhibition [41] | inhibition [42] | inhibition [43]
> 150 µM: IC50 [2]
0.029 µM: IC50 [5]

Cc1cc(NS(C)(=O)=O)ccc1-n1c(CCC(=O)O)ccc1-c1ccc(-n2ccnc2C)s1
inactive: inhibition [1] | inhibition [3] | inhibition [4] | inhibition [6] | inhibition [7] | inhibition [8] | inhibition [9] | inhibition [10] | inhibition [11] | inhibition [12] | inhibition [13] | inhibition [14] | inhibition [15] | inhibition [16] | inhibition [17] | inhibition [18] | inhibition [19] | inhibition [20] | inhibition [21] | inhibition [22] | inhibition [23] | inhibition [24] | inhibition [25] | inhibition [26] | inhibition [27] | inhibition [28] | inhibition [29] | inhibition [30] | inhibition [31] | inhibition [32] | inhibition [33] | inhibition [34] | inhibition [35] | inhibition [36] | inhibition [37] | inhibition [38] | inhibition [39] | inhibition [40] | inhibition [41] | inhibition [42] | inhibition [43]
0.043 µM: IC50 [5]
> 150 µM: IC50 [2]
